Calls of active or inactive are those of the source. The calls are words filed in the database; no cut-off is given here.
How the values were obtained:
HUVEC [1] = experiment: Cytotoxicity against HUVEC after 48 hrs by MTT assay; assay type: cell-based; details: Homo sapiens
K562 [2] = experiment: Induction of morphological changes in human K562 cells assessed as elongation of cells at 30 nM after 6 hrs; assay type: functional, cell-based
Outline: (§1)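 K562 cells kept in RPMI-1640 with 10% FBS, 2.05 mM glutamine and penicillin/streptomycin at 37 °C, 5% CO2. Exposed to 30 nM drug alongside DMSO-treated controls. Cell morphology examined by microscopy.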

K562 [3] = experiment: Induction of morphological changes in human K562 cells assessed as cell blebbing at 30 nM after 24 hrs; assay type: functional, cell-based; outline: as §1
K562 [4] = experiment: Induction of apoptosis in human K562 cells assessed as early apoptotic cells at 30 nM after 6 hrs by Annexin V-FITC/propidium iodide staining-based flow cytometric analysis (reference value: 1.9%); assay type: functional
K562 [5] = experiment: Induction of apoptosis in human K562 cells assessed as late apoptotic cells at 30 nM after 6 hrs by Annexin V-FITC/propidium iodide staining-based flow cytometric analysis (reference value: 2.2%); assay type: functional
K562 [6] = experiment: Induction of apoptosis in human K562 cells assessed as necrotic cells at 30 nM after 6 hrs by Annexin V-FITC/propidium iodide staining-based flow cytometric analysis (reference value: 0.1%); assay type: functional
K562 [7] = experiment: Induction of apoptosis in human K562 cells assessed as viable cells at 30 nM after 12 hrs by Annexin V-FITC/propidium iodide staining-based flow cytometric analysis (reference value: 95.8%); assay type: functional; details: K562, 12 h, read-out: Activity
K562 [8] = experiment: Induction of apoptosis in human K562 cells assessed as necrotic cells at 30 nM after 12 hrs by Annexin V-FITC/propidium iodide staining-based flow cytometric analysis (reference value: 0.1%); assay type: functional
K562 [9] = experiment: Induction of apoptosis in human K562 cells assessed as viable cells at 30 nM after 24 hrs by Annexin V-FITC/propidium iodide staining-based flow cytometric analysis (reference value: 95.8%); assay type: functional; details: K562, 24 h, read-out: Activity
K562 [10] = experiment: Induction of apoptosis in human K562 cells assessed as early apoptotic cells at 30 nM after 24 hrs by Annexin V-FITC/propidium iodide staining-based flow cytometric analysis (reference value: 1.9%); assay type: functional
K562 [11] = experiment: Induction of apoptosis in human K562 cells assessed as necrotic cells at 30 nM after 24 hrs by Annexin V-FITC/propidium iodide staining-based flow cytometric analysis (reference value: 0.1%); assay type: functional
K562 [12] = experiment: Induction of apoptosis in human K562 cells assessed as viable cells at 30 nM after 48 hrs by Annexin V-FITC/propidium iodide staining-based flow cytometric analysis (reference value: 95.8%); assay type: functional; details: K562, 48 h, read-out: Activity
K562 [13] = experiment: Induction of apoptosis in human K562 cells assessed as early apoptotic cells at 30 nM after 48 hrs by Annexin V-FITC/propidium iodide staining-based flow cytometric analysis (reference value: 1.9%); assay type: functional
K562 [14] = experiment: Induction of apoptosis in human K562 cells assessed as necrotic cells at 30 nM after 48 hrs by Annexin V-FITC/propidium iodide staining-based flow cytometric analysis (reference value: 0.1%); assay type: functional
K562 [15] = experiment: Induction of apoptosis in human K562 cells assessed as viable cells at 300 nM after 6 hrs by Annexin V-FITC/propidium iodide staining-based flow cytometric analysis (reference value: 95.6%); assay type: functional; details: K562, 6 h, read-out: Activity
K562 [16] = experiment: Induction of apoptosis in human K562 cells assessed as necrotic cells at 300 nM after 6 hrs by Annexin V-FITC/propidium iodide staining-based flow cytometric analysis (reference value: 0%); assay type: functional
K562 [17] = experiment: Induction of apoptosis in human K562 cells assessed as early apoptotic cells at 300 nM after 12 hrs by Annexin V-FITC/propidium iodide staining-based flow cytometric analysis (reference value: 2.2%); assay type: functional
K562 [18] = experiment: Induction of apoptosis in human K562 cells assessed as late apoptotic cells at 300 nM after 12 hrs by Annexin V-FITC/propidium iodide staining-based flow cytometric analysis (reference value: 2.1%); assay type: functional
K562 [19] = experiment: Induction of apoptosis in human K562 cells assessed as necrotic cells at 300 nM after 12 hrs by Annexin V-FITC/propidium iodide staining-based flow cytometric analysis (reference value: 0%); assay type: functional
K562 [20] = experiment: Induction of apoptosis in human K562 cells assessed as viable cells at 300 nM after 24 hrs by Annexin V-FITC/propidium iodide staining-based flow cytometric analysis (reference value: 95.6%); assay type: functional; details: K562, 24 h, read-out: Activity
K562 [21] = experiment: Induction of apoptosis in human K562 cells assessed as late apoptotic cells at 300 nM after 24 hrs by Annexin V-FITC/propidium iodide staining-based flow cytometric analysis (reference value: 2.1%); assay type: functional
K562 [22] = experiment: Induction of apoptosis in human K562 cells assessed as necrotic cells at 300 nM after 24 hrs by Annexin V-FITC/propidium iodide staining-based flow cytometric analysis (reference value: 0%); assay type: functional
K562 [23] = experiment: Induction of apoptosis in human K562 cells assessed as viable cells at 300 nM after 48 hrs by Annexin V-FITC/propidium iodide staining-based flow cytometric analysis (reference value: 95.6%); assay type: functional; details: K562, 48 h, read-out: Activity
K562 [24] = experiment: Induction of apoptosis in human K562 cells assessed as early apoptotic cells at 300 nM after 48 hrs by Annexin V-FITC/propidium iodide staining-based flow cytometric analysis (reference value: 2.2%); assay type: functional
K562 [25] = experiment: Induction of apoptosis in human K562 cells assessed as necrotic cells at 300 nM after 48 hrs by Annexin V-FITC/propidium iodide staining-based flow cytometric analysis (reference value: 0%); assay type: functional
HepG2 [26] = experiment: Anti-migratory activity against human HepG2 cells at 10 nM after 48 hrs by wound-healing assay relative to control; assay type: functional
Outline: (§2)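 HepG2 cells seeded at 2 × 10^5 cells/well in DMEM and grown 24 h. Monolayer scratched with a 10 μl pipette tip, then PBS-washed three times. Treated with DMSO or compound (10, 30, 100 nM) at 37 °C, 5% CO2, imaged by microscopy at 0–48 h. Migration distance measured; inhibition ratio calculated against DMSO control.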

HepG2 [27] = experiment: Anti-migratory activity against human HepG2 cells at 30 nM after 48 hrs by wound-healing assay relative to control; assay type: functional; outline: as §2
HepG2 [28] = experiment: Anti-migratory activity against human HepG2 cells at 100 nM after 48 hrs by wound-healing assay relative to control; assay type: functional; outline: as §2
HepG2 [29] = experiment: Anti-migratory activity against human HepG2 cells after 24 hrs by DAPI staining-based transwell assay; assay type: functional, cell-based
Outline: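 HepG2 cells in serum-free DMEM, 2 × 10^5 cells/well, placed in upper compartment of polycarbonate filter inserts; lower chamber DMEM + 10% FBS. Compound or DMSO added after 30 min; 24 h at 37 °C, 5% CO2. Filters methanol-fixed and DAPI-stained, non-migrated cells swabbed off. Migrated cells on the lower side counted in three random fields.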

HUVEC [30] = experiment: Antiangiogenic activity against HUVEC assessed as inhibition of tube formation after 12 hrs by microscopic analysis; assay type: functional, cell-based; details: Homo sapiens
Outline: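 Matrigel (13.9 mg/mL) polymerized 30 min at 37 °C. HUVECs (1 × 10^5 cells/well) in Ham's F-12 + 10% FBS plated on the gel; after 40 min, DMSO or compound (10, 30, 100 nM) added. Incubated 12 h at 37 °C, 5% CO2; capillary-like tube formation photographed by microscopy.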

COc1ccc(CN2C(=O)C(=O)c3cc(-c4ccc(OC)cc4)ccc32)cc1
IC50 (HUVEC [1]): 920 nM
Activity (K562 [2]): Active
Activity (K562 [3]): Active
Activity (K562 [4]): 2.1%
Activity (K562 [5]): 3.3%
Activity (K562 [6]): 0.1%
viability at 0.03 µM (K562 [7]): 92.8%
Activity (K562 [8]): 0%
viability at 0.03 µM (K562 [9]): 88.5%
Activity (K562 [10]): 5.7%
Activity (K562 [11]): 0.4%
viability at 0.03 µM (K562 [12]): 55.6%
Activity (K562 [13]): 22.3%
Activity (K562 [14]): 1%
viability at 0.3 µM (K562 [15]): 93.6%
Activity (K562 [16]): 0.2%
Activity (K562 [17]): 5.7%
Activity (K562 [18]): 5.9%
Activity (K562 [19]): 0.4%
viability at 0.3 µM (K562 [20]): 82.6%
Activity (K562 [21]): 4.7%
Activity (K562 [22]): 0.2%
viability at 0.3 µM (K562 [23]): 4.7%
Activity (K562 [24]): 85.2%
Activity (K562 [25]): 0%
Activity (HepG2 [26]): 11.9%
Activity (HepG2 [27]): 26.9%
Activity (HepG2 [28]): 47.9%
Activity (HepG2 [29]): Dose-dependent effect
Activity (HUVEC [30]): Dose-dependent effect
